Calls of active or inactive are those of the source. The calls are words filed in the database; no cut-off is given here. Some results are limits rather than exact numbers.

Series [1] deals with Trypanosoma brucei rhodesiense. As to the kind of experiment: Antitrypanosomal activity against bloodstream Trypanosoma brucei rhodesiense STIB900 infected in NMRI mouse assessed as parasite free mouse survival at 25 mg/kg, po administered for 4 consecutive days from day 3 to 6 postinfection measured up to 60 days. More on the design: dose 25 mg/kg. The series is classed as functional, organism-based. The method, boiled down:
(§1)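 Female NMRI mice infected ip with 2×10^4 STIB900 bloodstream forms; groups of four dosed on 4 consecutive days, days 3-6 postinfection. Compounds in DMSO diluted with water to 10% DMSO. Untreated infected controls. Tail-blood parasitemia followed to day 60; surviving aparasitemic mice at day 60 scored cured; mean survival time recorded.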

Series [2] is described as follows: Selectivity index, ratio of IC50 for rat L6 cells to IC50 for axenic amastigotes of Leishmania donovani MHOM/SD/62/1S-CL2D. The series is classed as toxicity, cell-based. To be noted: read-out: Ratio IC50. Summed up: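 Ratio of L6 IC50 to L. donovani IC50. L6: 4000 cells in RPMI 1640 with 10% FBS, 70 h at 37 °C, then Alamar blue 2–3 h, fluorescence 536/588 nm. Leishmania: 6×10^4 axenic amastigotes per well, 2-fold dilutions, 72 h at 37 °C in 5% CO2, tetrazolium CellTiter read at 490 nm. IC50 from a four-parameter dose–response fit.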

The nature of series [3]: Selectivity index, ratio of IC50 for rat L6 cells to IC50 for bloodstream Trypanosoma brucei rhodesiense STIB900. To be noted: read-out: Ratio IC50. The series is classed as toxicity, cell-based.
The test system of series [4] is Trypanosoma brucei rhodesiense. The series can be described thus: Antitrypanosomal activity against bloodstream Trypanosoma brucei rhodesiense STIB900 infected in NMRI mouse assessed as survival rate at 25 mg/kg, po administered 4 consecutive days from day 3 to 6 postinfection. The series is classed as functional. The method, boiled down: (§2)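 Female NMRI mice infected ip with 2×10^4 STIB900 bloodstream forms. Groups of four treated on days 3–6 postinfection. Compounds in DMSO diluted with water to a final 10% DMSO. Untreated infected controls. Tail blood checked for parasitemia to day 60. Surviving aparasitemic mice at day 60 scored cured; mean survival time in days from recorded deaths.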

Series [5] relates to Leishmania donovani. The series can be described thus: Antileishmanial activity against axenic amastigotes of Leishmania donovani MHOM/SD/62/1S-CL2D after 72 hrs. The series is classed as functional, organism-based. The method, boiled down: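 Axenic amastigotes (adapted from promastigotes), 6×10^4 per well, amastigote medium, 37 °C. 2-fold compound dilutions; 72 h at 37 °C, humidified 5% CO2. Growth read by tetrazolium CellTiter absorbance at 490 nm several hours after reagent addition. IC50 from four-parameter dose–response fit. DMSO ≤1%.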

The test system of a further series is L6. As to the kind of experiment: Cytotoxicity against rat L6 cells after 70 hrs by alamar blue assay. The series is classed as cell-based. To be noted: L6, 70 h. In general terms: The colour change of resazurin is a common sign of viable cells or microbes.
Series [6] relates to Trypanosoma brucei rhodesiense. The series can be described thus: Antitrypanosomal activity against bloodstream Trypanosoma brucei rhodesiense STIB900 after 70 hrs by alamar blue assay. The series is classed as functional, organism-based. Conditions: STIB900, 70 h. The method, boiled down:
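Bloodstream forms, 2000 per well, in supplemented MEM with Earle's salts (0.2 mM 2-mercaptoethanol, 1 mM pyruvate, 0.5 mM hypoxanthine, 15% heat-inactivated horse serum). Serial dilutions, 70 h at 37 °C, 5% CO2. IC50 from sigmoidal curves; two independent runs in duplicate. DMSO ≤1%.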

A further series relates to Plasmodium falciparum. The series can be described thus: Antiplasmodial activity after 48 hrs against chloroquine-resistant Plasmodium falciparum K1 infected human erythrocytes by [3H]hypoxanthine uptake. The series is classed as functional, organism-based.
Series [7] can be described thus: Selectivity index, ratio of IC50 for rat L6 cells to IC50 for chloroquine-resistant Plasmodium falciparum K1. The series is classed as toxicity, cell-based. Conditions: read-out: Ratio IC50. The method, boiled down:
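Ratio of L6 IC50 to P. falciparum K1 IC50. L6: 4000 cells, 70 h at 37 °C, Alamar blue fluorescence. Parasites: infected human erythrocytes (1.25% hematocrit, 0.3% parasitemia) in low-O2 gas for 48 h, then [3H]-hypoxanthine for 24 h, uptake counted. Sigmoidal IC50s, two independent runs in duplicate.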

Series [8] relates to Trypanosoma brucei brucei. As to the kind of experiment: Antitrypanosomal activity against second-stage Trypanosoma brucei brucei GVR35 infected in african sleeping sickness CNS mouse model. The series is classed as functional, organism-based.
Series [9] relates to Trypanosoma brucei rhodesiense. The series can be described thus: Antitrypanosomal activity against bloodstream Trypanosoma brucei rhodesiense STIB900 infected in NMRI mouse assessed as survival rate at 100 mg/kg, po administered 4 consecutive days from day 3 to 6 postinfection. The series is classed as functional. The method, boiled down:
as §2

Series [10] relates to Trypanosoma brucei rhodesiense. The series can be described thus: Antitrypanosomal activity against bloodstream Trypanosoma brucei rhodesiense STIB900 infected in NMRI mouse assessed as parasite free mouse survival at 100 mg/kg, po administered for 4 consecutive days from day 3 to 6 postinfection measured up to 60 days. The series is classed as functional, organism-based. More on the design: dose 100 mg/kg.

Series [11] has as its system Trypanosoma brucei rhodesiense. The series can be described thus: Antitrypanosomal activity against bloodstream Trypanosoma brucei rhodesiense STIB900 infected in NMRI mouse assessed as parasite free mouse survival at 5 mg/kg, ip administered for 4 consecutive days from day 3 to 6 postinfection measured up to 60 days. The series is classed as functional, organism-based. More on the design: dose 5 mg/kg. Summed up:
as §1

The test system of series [12] is Trypanosoma brucei rhodesiense. The series can be described thus: Antitrypanosomal activity against bloodstream Trypanosoma brucei rhodesiense STIB900 infected in NMRI mouse assessed as survival rate at 5 mg/kg, ip administered 4 consecutive days from day 3 to 6 postinfection. To be noted: route intraperitoneal. The series is classed as functional. Summed up:
as §2

The test system of series [13] is Trypanosoma brucei rhodesiense. The series can be described thus: Ratio compound IC50 to pentamidine IC50 for Trypanosoma brucei rhodesiense STIB900. The series is classed as functional.
The test system of series [14] is Leishmania donovani. The series can be described thus: Ratio of compound IC50 to pentamidine IC50 for Leishmania donovani MHOM/SD/62/1S-CL2D. The series is classed as functional.
Series [15] relates to Trypanosoma brucei rhodesiense. As to the kind of experiment: Antitrypanosomal activity against bloodstream Trypanosoma brucei rhodesiense STIB900 infected in NMRI mouse assessed as survival rate at 2 mg/kg, ip administered 4 consecutive days from day 3 to 6 postinfection. To be noted: route intraperitoneal. The series is classed as functional. Summed up:
as §2

The subject of series [16] is Trypanosoma brucei rhodesiense. The series can be described thus: Antitrypanosomal activity against bloodstream Trypanosoma brucei rhodesiense STIB900 infected in NMRI mouse assessed as survival rate at 1 mg/kg, ip administered 4 consecutive days from day 3 to 6 postinfection. The series is classed as functional. To be noted: route intraperitoneal. Summed up:
as §2

Series [17] relates to Trypanosoma brucei rhodesiense. As to the kind of experiment: Antitrypanosomal activity against bloodstream Trypanosoma brucei rhodesiense STIB900 infected in NMRI mouse assessed as parasite free mouse survival at 2 mg/kg, ip administered for 4 consecutive days from day 3 to 6 postinfection measured up to 60 days. The series is classed as functional, organism-based. More on the design: dose 2 mg/kg. The method, boiled down:
as §2

Regarding `CO/N=C(/N)c1ccc(OCCCCCOc2ccc(/C(N)=N\OC)nc2)cn1`, the outcome in [1] was inactive. Also, the selectivity ratio was less than 1 in series [2], less than 1 in series [3] and 11 in [7]. Moreover, the Survival in series [4] came out at 19.5 days. Besides, the IC50 – broadly, the concentration that inhibits the measured activity by half – in the series with Leishmania donovani [5] is greater than 50 µM; with L6, 39.4 µM; in series [6], 51.2 µM; in the series on Plasmodium falciparum, 3.5 µM.

Turning to `N/C(=N/O)c1ccc(OCCCCCOc2ccc(/C(N)=N\O)nc2)cn1`, the outcome in series [8] was inactive. The outcome in series [1] was Active. Further, the selectivity ratio is less than 2 in [2], 2 in [3] and less than 16 in [7]. Also, in series [4], the Survival is greater than 60 days. The half-maximal inhibitory concentration (IC50) is greater than 100 µM in the series on Leishmania donovani [5], 166 µM in the series on L6, 108 µM in series [6] and greater than 10.7 µM in the series on Plasmodium falciparum.

For `N/C(=N\O)c1ccc(OCCCCCOc2ccc(/C(N)=N\O)cn2)nc1`, the result in series [1] was inactive. Besides, the selectivity ratio in series [2] is less than 1; in series [3], less than 1; in series [7], 3. In addition, the Survival in series [4] came to 8.75 days. For the same compound, the IC50 in the series on Leishmania donovani [5] was greater than 100 µM; with L6, 16.4 µM; in series [6], 27.4 µM; in the series with Plasmodium falciparum it was 6.5 µM.

Regarding `N/C(=N\O)c1cc(OCCCCCOc2ccnc(/C(N)=N/O)c2)ccn1`, the Survival in series [9] was found to be 14.25 days. Also, the selectivity ratio is 4 in [2], 13 in [3] and less than 76 in series [7]. For the same compound, in series [10], the result was inactive. The IC50 in the series with Leishmania donovani [5] was 45 µM; with L6, 159 µM; in series [6] it was 12 µM; with Plasmodium falciparum, greater than 2.1 µM.

Regarding `c1cc(C2=NCCN2)ncc1OCCCCCOc1ccc(C2=NCCN2)nc1`, the values for the selectivity ratio in [2], in series [3] and in series [7] were 2, 484 and 2290, respectively. In addition, the IC50 turned out to be 36 µM in the series on Leishmania donovani [5], 82.3 µM in the series on L6, 0.17 µM in series [6] and 0.036 µM in the series with Plasmodium falciparum. In addition, the outcome in [11] was inactive. Also, in series [12], the Survival is 12.75 days.

As for `CO/N=C(\N)c1cc(OCCCCCOc2ccnc(/C(N)=N/OC)c2)ccn1`, in series [9], the Survival came out at 11.75 days. Also, the selectivity ratio was 1 in series [2], 8 in series [3] and less than 69 in [7]. Besides, the outcome in series [10] was inactive. Besides, the IC50 in the series on Leishmania donovani [5] was greater than 100 µM; in the series on L6, 138 µM; in series [6] it was 18.2 µM; with Plasmodium falciparum it was greater than 2 µM.

On to `N=C(N)c1cc(OCCCCCOc2ccnc(C(=N)N)c2)ccn1`, for which the selectivity ratio in series [2] is 2; in series [3] it was 1160; in series [7] it was 3710. Further, the IC50 stood at 38 µM in the series on Leishmania donovani [5], 59.3 µM in the series with L6, 0.051 µM in [6] and 0.016 µM with Plasmodium falciparum. Besides, the result in [11] was inactive. The Survival in series [12] was 14 days.

On to `N=C(N)c1ccc(OCCCCCOc2ccc(C(=N)N)nc2)cn1`, for which the “Ratio IC50” value turned out to be 3 in series [13] and 4 in the series with Leishmania donovani [14]. The selectivity ratio was 11 in series [2], 4900 in [3] and 544 in series [7]. Also, the IC50 was found to be 0.47 µM in the series on Leishmania donovani [5], 4.9 µM in the series with L6, 0.001 µM in [6] and 0.009 µM in the series with Plasmodium falciparum. Also, in series [12], the Survival is greater than 36 days.

On to `Nc1nc(N)nc(Nc2ccc([As]3SCC(CO)S3)cc2)n1` (configuration not stated) [MELARSOPROL], for which the values for the Survival in [15] and in [16] were greater than 60 days and greater than 51.5 days, respectively. Besides, in [17], the outcome was Active.
